# Screens deposited in PubChem by several laboratories.
# CSC inhib = cancer stem cell inhibition; cancer stem cell-like cells viability, luminescence; inhibition, % at 7.5 µM; 300,000 tested, 1.1% active; in the data active means inhibition above about 75%; tested in HMLE shEcad cells
# aSyn UTR inh = 5' untranslated region of α-synuclein, MLPCN primary screen | AID 1813 | alpha-synuclein 5'UTR reporter, inhibitor activity | inhibition, % (tested at 7.5 µM) | 300,000 tested, 0.82% active; in the data active means inhibition above about 60%;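 further: H4 neuroglioblastoma cells stably carrying SNCA 5'UTR luciferase fusion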
# Mdm2 MdmX PPI = inhibitors of human Mdm2/MdmX interaction | SaOS-2 split-luciferase Mdm2/MdmX complementation, luminescence | 330,000 tested, 3% active | inhibition, % at 8 µM | O15151+Q00987;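 active means inhibition of at least 50% at 8 µM in the primary screen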
# T cruzi inh = T. cruzi replication inhibition. AID 1885. inhibition, % (concentration not given with the values). T. cruzi beta-gal in NIH3T3, luminescence, 90 h. 300,000 tested, 1.4% active;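 active means mean inhibition across valid replicates above about 55%, limit read from the data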;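 further: signal also drops with host cell toxicity which is not excluded here; higher percent means less beta-gal luminescence so fewer parasites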
#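 assay system = mouse NIH/3T3 fibroblasts infected with β-gal-expressing T. cruzi Tulahuen C4 | input = 5,000 NIH/3T3 host cells per well | buffer or medium = DMEM plus 2% FBS | timing = 3 h host attachment, then at least 90 h co-culture | measured by = GalScreen luminescence, 60 min | evaluation = luminescence reflecting intracellular parasite burden, expressed as percent inhibition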
# SKKanGAS inh = blocks kanamycin growth of S. pyogenes SKKanGAS strain | BacTiter-Glo, 6 h | inhibition, % at 7.5 µM | 300,000 tested, 1.3% active | AID 1662;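 active means mean replicate score, as percent of positive control median, at least 50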;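 further: strain carries kanamycin resistance gene driven by streptokinase promoter and grows in 40 µg/ml kanamycin; loss of luminescence reflects streptokinase promoter inhibition or plain growth inhibition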
# Mdm2-MdmX conf = human Mdm2/MdmX binding inhibition, confirmed. shares compounds with Mdm2 MdmX PPI. luminescent assay. inhibition, % at 8 µM. 10,000 tested, 55% active. AID 489028; in the data active means inhibition above about 40%
# FLuc counter = counter-screen for Mdm2/MdmX inhibitors: full-length luciferase; shares compounds with Mdm2 MdmX PPI; SaOS-2 full-length luciferase counterscreen, luminescence; inhibition, % at 8 µM; 6,200 tested, 77% active; AID 504607;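 active means mean inhibition at 8 µM reaching about 37%, which flags the compound as non-specific, limit read from the data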;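 further: p53-null SaOS-2 cells with luciferase driven by a doxycycline-inducible promoter; compound on cells about two nights before reading with doxycycline added after day one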
# A number is an active result; n = inactive; u = inconclusive; x = no result given. Hits are enriched below; roughly 5.4% of the tested compounds scored in any of these assays.
SMILES,CSC inhib,aSyn UTR inh,Mdm2 MdmX PPI,T cruzi inh,SKKanGAS inh,Mdm2-MdmX conf,FLuc counter
COc1ccc(C(=O)/C=C/c2cc(OC)c(O)c(OC)c2)c(F)c1,u,n,51,n,n,n,x
Cc1ccc(NC(=O)C2CCN(S(=O)(=O)c3cc([N+](=O)[O-])ccc3Cl)CC2)nc1,n,x,71,x,x,56,42
COc1ccc(C)cc1N(C)C(=O)Cc1c(C(=O)O)n(C)c2ccccc12,n,n,n,n,n,x,x
CCCCNC(=S)N(Cc1c(C)noc1C)c1ccccc1,n,n,n,n,n,x,x
Cc1nn(C)c(C(=O)NCc2ccc(Cl)cc2)c1Cl,n,n,n,n,n,x,x
CCC(=O)N1CCN(c2ccnc3cc(Cl)ccc23)CC1,n,n,n,n,n,x,x
COc1cc(/C(C)=N/NC(=O)c2nnn(-c3nonc3N)c2-c2cccs2)ccc1O,n,n,69,n,n,n,x
COc1ccccc1-n1nnnc1SCC(=O)Nc1ccc(C)c(N)c1,n,n,n,n,n,x,x
CCCCCCOC(=O)C[N+](C)(C)CCOC1CC2CCC1(C)C2(C)C (stereo not given),n,n,67,72,n,74,n
C[C@H](NC(=O)c1ccccc1)C(=O)Nc1nc(-c2ccccn2)cs1,n,n,n,n,n,x,x
O=C(Nc1ccccc1F)Nc1cc(S(=O)(=O)N2CCOCC2)ccc1N1CCCC1,n,n,n,n,n,x,x
Cc1ccc(NC(=O)COC(=O)/C=C/c2c(C)nn(-c3ccc(F)cc3)c2Cl)cc1F,n,n,52.0,n,n,n,x
COc1cc([N+](=O)[O-])cc(/C=N/NC(=O)C(C)Nc2ccccc2C)c1O (stereo not given),n,n,51,n,n,n,67
COc1ccc(CN2CCN(CC(O)Cn3c4ccccc4c4ccccc43)CC2)cc1 (stereo not given),n,n,66,n,n,n,79
COc1ccccc1NS(=O)(=O)c1cc(NC(C)=O)ccc1N1CCCCC1,n,n,n,n,n,x,x
COc1ccccc1Nc1nc(-c2ccccc2)nc2ccccc12,n,n,n,n,n,x,x
COc1ccc(/C=C/C(=O)Nc2ccc3nc4n(c(=O)c3c2)CCCC4)cc1OC,n,n,59.8,n,n,n,x
CC1(C)Oc2ccc3ccc(=O)oc3c2-c2cn[nH]c21,n,n,60,n,n,n,x
CC(C)n1cc(CN2CCC(C(=O)Nc3cccc(-c4cscn4)c3)CC2)cn1,x,n,n,n,n,x,x
OCCN(Cc1ccccc1)c1ncnc2sccc12,n,n,n,n,n,x,x
CC(=O)Nc1ccc(/C=N/Nc2nc3ccccc3[nH]2)cc1,n,n,n,n,n,x,x
COc1ccc(-c2ccc(C(C)=O)cc2)cc1[C@H]1[C@H]2C=CC[C@@H](C)[C@@H]2C(=O)N1Cc1ccccc1,n,n,57.6,60.0,n,n,x
O=C(/C=C/c1ccc2ccccc2n1)N1CCN(S(=O)(=O)c2ccccc2F)CC1,n,n,76,n,n,80,n
CC(=O)Nc1ccc(Nc2ccc3c4c(cc(=O)n3C)-c3ccccc3C(=O)c24)cc1,n,n,58.9,55.8,n,n,x
Cn1c(SCC(=O)N/N=C/c2ccccn2)nnc1-c1ccccc1,n,n,n,n,n,x,x
SMILES,CSC inhib,aSyn UTR inh,Mdm2 MdmX PPI,T cruzi inh,SKKanGAS inh,Mdm2-MdmX conf,FLuc counter
O=C(Nc1nc2ccc(C(=O)N3CCCCC3)cc2s1)C1CCCCC1,n,n,51,n,n,57,79
OC1(c2ccc(Cl)cc2)CCN(Cc2cn[nH]c2-c2ccc(F)cc2)CC1,n,u,n,n,n,x,x
O=C(Oc1c(-c2ccccc2)c(=O)n2c3c(cccc13)CC2)c1cccc([N+](=O)[O-])c1,n,77.3,69.8,n,n,74.8,39.4
O=C(N/N=C\c1ccc([N+](=O)[O-])s1)c1cncc(Br)c1,n,77.2,58.1,n,n,43.8,45.5
COc1nc(/C=C/N(C)C)c([N+](=O)[O-])c(OC)n1,n,n,52,n,n,n,x
NC(=O)c1ccc(NC(=O)COC(=O)c2c3c(nc4ccccc24)/C(=C\c2cccs2)CCC3)cc1,115,n,85,n,91,75,77
NS(=O)(=O)c1ccc(N=Nc2c(-c3ccccc3)[nH]n(-c3nc(-c4ccccc4)cs3)c2=O)cc1,n,n,81,n,n,n,x
Clc1ccc2ncc(-c3nnnn3-c3ccccc3)c(-c3ccccc3)c2c1,n,n,56,n,n,n,43
CCOC(=O)c1c(S(=O)(=O)N2CCN(c3ccc(C(C)=O)cc3)CC2)c(C)n(C)c1C,n,n,n,n,n,x,x
N=c1n(CCN2CCCCC2)c2ccccc2n1CC(=O)c1cccc([N+](=O)[O-])c1,n,n,73.0,n,n,n,x
Cc1nc(NCc2ccc3c(c2)OCO3)c2nnn(Cc3ccccc3)c2n1,n,n,77,n,n,n,67
COc1ccc(NC(=O)C2CCN(C(=O)Nc3ccccc3)CC2)cc1S(=O)(=O)N(C)C,n,x,n,x,x,x,x
O=C(/C=C/c1ccc(Cl)cc1)NCc1cccs1,n,n,n,n,n,x,x
Cc1ccc(C(=O)NCC(=O)OCCCOC(=O)CNC(=O)c2ccc(C)c(C)c2)cc1C,x,x,n,x,x,x,x
Cc1cc(-c2ccc(C)c(S(=O)(=O)NCc3cccc(Br)c3)c2)on1,n,n,n,n,n,x,x
O=C(c1ccc(Br)o1)N1CCN(c2ccc3nnc(-c4ccccc4)n3n2)CC1,n,n,57.9,n,n,n,x
Oc1c(N=NC(=S)Nc2ccccc2F)c2ccccc2n1Cc1ccc(F)cc1,n,n,59,67,66,47,55
CCN1CCN(c2ccc(S(=O)(=O)N3CCCCC3)cc2NC(=O)/C=C/c2cccc(OC)c2OC)CC1,n,n,75,n,n,50,77
CC(NC(=O)COC(=O)C1CCCCC1)c1ccccc1 (stereo not given),x,x,n,x,x,x,x
O=C(CN(c1ccccc1)S(=O)(=O)c1ccccc1)Nc1ccc(F)cc1,n,n,n,n,n,x,x
Cc1cc(C)cc(N=c2c([N+](=O)[O-])nn(-c3ccc4c(c3)OCCO4)n2O)c1,n,n,70,58,n,65,45
Cc1cc(Sc2ncnc(N)c2[N+](=O)[O-])ncn1,n,n,93,n,n,n,x
CS(=O)(=O)N1CCC(C(=O)Nc2cc(Cl)c(Cl)cc2Cl)CC1,n,n,n,n,n,x,x
Cc1cccc(Nc2nc(N3CCOCC3)nc(N3CCOCC3)n2)c1,n,n,51,56,n,n,x
CC(C)=CCC12Oc3cc(O)ccc3C1(O)Oc1cc(O)c([C@H]3C=C(C)CC(c4ccc(O)cc4O)[C@H]3C(=O)c3ccc(O)cc3O)c(O)c1C2=O (stereo not given in full),n,n,68,n,111,n,x
